SMILES strings stand for the structures.

This assay can be described thus: Displacement of [3H]RX821002 from alpha2 adrenoceptor in human prefrontal cortex neural membrane. It counts as tissue-based. The gist of the method: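 Postmortem human PFC P2 membranes (homogenized in 5 mM Tris–HCl pH 7.4, 1 mM MgCl2, 0.25 M sucrose; stored at −70 °C) incubated in 50 mM Tris–HCl pH 7.5 with 1 nM [3H]RX821002 and competitor (10 concentrations) 30 min at 25 °C. Bound ligand separated by GF/C filtration and counted by scintillation. Non-specific binding with 10^-5 M adrenaline. Ki by one-site nonlinear regression, expressed as pKi.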

In general, pKi refers to the negative decadic logarithm of the Ki, by convention in mol/L. Lower therefore signals a large Ki. Take `COC1(C2=NCCN2)COc2ccccc2O1` (stereo unspecified): the pKi is recorded as 9.04.

`N=C(N)Oc1ccc2c(c1)CCCC2` came in with a negative-log Ki (pKi) of 5.35.

With `Cc1ccc(OC(=N)N)cc1`, the pKi came to 5.09.

`N=C(N)Nc1ccc2c(c1)CCCC2`: the pKi amounted to 7.11.

Consider `N=C(N)Oc1ccc2c(c1)CCC2`, for which the pKi was 5.27.

For `N=C(N)Oc1ccc(Sc2ccc(O)cc2)cc1`, the pKi came to 4.94.

For the compound `N=C(N)Oc1ccc(Cc2ccc(OC(=N)N)cc2)cc1`, the pKi was found to be 5.4.

`N=C(N)Oc1ccc(Cc2ccc(O)cc2)cc1`: the pKi is recorded as 4.98.

On to `N=C(N)Oc1ccc(Oc2ccc(O)cc2)cc1`, for which the pKi is on record as 4.49.

`N=C(N)Oc1ccc(Sc2ccc(OC(=N)N)cc2)cc1` gave a pKi of 5.1.

On to `N=C(N)Oc1ccc(Oc2ccc(OC(=N)N)cc2)cc1`, for which the negative logarithm of the Ki (pKi) is 4.72.

The values are drawn from ChEMBL document CHEMBL1156729, “Novel synthesis and pharmacological evaluation as alpha2-adrenoceptor ligands of O-phenylisouronium salts” (Bioorg Med Chem, 2008).
